{"data": "Measurements pooled from the literature", "target": "Serine/threonine-protein kinase DCLK3 (DCLK3, Homo sapiens, UniProt Q9C098)", "Sequence (Q9C098 1-648, as in one of the studies)": "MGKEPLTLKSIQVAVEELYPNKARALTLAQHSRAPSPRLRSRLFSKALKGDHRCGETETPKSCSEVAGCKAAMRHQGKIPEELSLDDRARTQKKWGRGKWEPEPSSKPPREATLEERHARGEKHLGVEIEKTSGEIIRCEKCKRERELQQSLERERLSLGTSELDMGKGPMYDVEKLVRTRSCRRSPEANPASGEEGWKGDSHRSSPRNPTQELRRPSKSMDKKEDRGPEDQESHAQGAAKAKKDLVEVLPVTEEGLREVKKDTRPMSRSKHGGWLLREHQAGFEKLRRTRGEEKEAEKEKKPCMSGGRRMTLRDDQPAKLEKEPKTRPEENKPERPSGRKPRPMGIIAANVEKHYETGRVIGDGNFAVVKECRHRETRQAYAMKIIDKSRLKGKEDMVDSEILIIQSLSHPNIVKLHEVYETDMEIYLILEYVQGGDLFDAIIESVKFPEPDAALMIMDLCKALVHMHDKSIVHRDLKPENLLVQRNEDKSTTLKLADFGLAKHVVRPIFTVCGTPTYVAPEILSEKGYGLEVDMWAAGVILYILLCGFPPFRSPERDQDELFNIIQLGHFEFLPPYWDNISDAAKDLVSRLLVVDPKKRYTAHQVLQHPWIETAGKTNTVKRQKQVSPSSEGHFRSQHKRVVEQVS", "note": "Each line is one published result; the experiments were not run side by side."}
{"Compound": "c1cnn2ncc(-c3ccnc(N4CCC45COC5)n3)c2c1", "effect on": "binding", "tested at": "1 µM", "remaining binding": "100%"}
{"Compound": "Cc1cnc(Nc2ccc(C(=O)N3CCC(N4CCCC4)CC3)cc2)nc1-c1cc2ccccc2s1", "effect on": "binding", "method": "competition with immobilised ligand", "tested at": "1 µM", "remaining binding": "0.5%"}
{"Compound": "CCCCN(CCCC)C(=O)CN1C[C@@H](c2cc(OC)c3c(c2)OCO3)[C@H](C(=O)O)[C@H]1CC(C)(C)CCC", "effect on": "cell-free assay", "method": "competition with immobilised ligand", "tested at": "1 µM", "remaining binding": "100%"}
{"Compound": "Nc1ncc2c(n1)-c1c([nH]c3ccc(C#CC4CC4)cc13)CCCC2", "effect on": "binding", "method": "competition with immobilised ligand", "tested at": "1 µM", "remaining binding": "100%"}
{"Compound": "CN(C)c1nccc(-c2cnn3ncccc23)n1", "effect on": "binding", "tested at": "1 µM", "remaining binding": "100%"}
{"Compound": "O=C(N1CCS(=O)(=O)CC1)N1C[C@H](c2ccc(OC(F)(F)F)cc2)C[C@H](c2nc(C3CC3)no2)C1", "effect on": "cell-free assay", "method": "competition with immobilised ligand", "tested at": "1 µM", "remaining binding": "100%"}
{"Compound": "COc1ncc2cc3ccccc3nc2c1C#N", "effect on": "cell-free assay", "method": "competition with immobilised ligand", "tested at": "5 µM", "remaining binding": "100%"}
{"Compound": "CC1CCCN1c1nccc(-c2cnn3ncccc23)n1 (stereo not drawn)", "effect on": "binding", "tested at": "1 µM", "remaining binding": "100%"}
{"Compound": "N#CC1(c2ccccn2)CCN(Cc2cc(C(=O)N3CCCC3)c(=O)n3ccccc23)CC1", "effect on": "cell-free assay", "method": "competition with immobilised ligand", "tested at": "1 µM", "remaining binding": "100%"}
{"Compound": "N[C@H]1CCN(c2nccc(-c3cnn4ncccc34)n2)C1", "effect on": "binding", "tested at": "1 µM", "remaining binding": "100%"}
{"Compound": "CC(C)(O)c1cncc(-c2nc3ccc(F)cc3n2C2CC2)c1", "effect on": "cell-free assay", "method": "competition with immobilised ligand", "tested at": "1 µM", "remaining binding": "100%"}
{"Compound": "c1cncc(-c2cccc(Nc3nccc(NC4CCCCC4)n3)c2)c1", "effect on": "binding", "method": "competition with immobilised ligand", "tested at": "10 µM", "remaining binding": "80%"}
{"Compound": "FC(F)(F)Oc1cccc(-c2cnc3ccc(-c4ccncc4)nn23)c1", "effect on": "cell-free assay", "method": "competition with immobilised ligand", "tested at": "5 µM", "remaining binding": "100%"}
{"Compound": "O=C(c1ccc(Nc2ncc(Cl)c(-c3cc4ccccc4s3)n2)cc1)N1CCC(N2CCCC2)CC1", "effect on": "binding", "method": "competition with immobilised ligand", "tested at": "1 µM", "remaining binding": "0.9%"}
{"Compound": "C[C@H]1CCN(c2nccc(-c3cnn4ncccc34)n2)C1", "effect on": "binding", "tested at": "1 µM", "remaining binding": "93%"}
{"Compound": "O=C(Nc1c[nH]nc1C(=O)NC1CCNCC1)c1cc(F)cc(F)c1", "effect on": "binding", "method": "competition with immobilised ligand", "tested at": "1 µM", "remaining binding": "93%"}
{"Compound": "COc1cnc(Nc2cccc(S(N)(=O)=O)c2)nc1N1CCN(c2ccccc2)C(=O)C1", "effect on": "binding", "method": "competition with immobilised ligand", "tested at": "1 µM", "remaining binding": "100%"}
{"Compound": "CN(C)c1ncnc(-c2ccc3nc(Nc4cc(CN5CCN(C(=O)CC(F)(F)F)CC5)ccn4)[nH]c3c2)c1Cl", "effect on": "cell-free assay", "method": "competition with immobilised ligand", "tested at": "1 µM", "remaining binding": "92%"}
{"Compound": "CN(C)c1nccc(-c2cnc3ncccn23)n1", "effect on": "binding", "tested at": "1 µM", "remaining binding": "76%"}
{"Compound": "O=C(c1ccc(Nc2nccc(-c3cc4ccccc4s3)n2)cc1)N1CCC(N2CCCC2)CC1", "effect on": "binding", "method": "competition with immobilised ligand", "tested at": "1 µM", "remaining binding": "45%"}
{"Compound": "COc1ccc2c(c1)O[C@@H](c1ccc(OC)c(OC)c1)C[C@H]2NC(=O)C1(c2ccc3c(c2)OC(F)(F)O3)CC1", "effect on": "cell-free assay", "method": "competition with immobilised ligand", "tested at": "1 µM", "remaining binding": "98%"}
